Screening data as filed in PubChem BioAssay.
Only some compounds are listed: those with a hit (about 5.8% of all), similar ones and a draw of the others.
Tcruzi prolif = T. cruzi proliferation inhibition. inhibition, % at 8.34 µM. hit rate 5.9% among 77,000. AID 624255. T. cruzi beta-gal in NIH3T3, GalScreen luminescence, 90 h;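 active = mean inhibition above about 93%, with at least 55% of replicates each passing it, limit read from the data, passing the limit was not always enough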
Pf Dd2 inh = inhibitors of Plasmodium falciparum Dd2 growth. hit rate 2.3% among 94,000. AID 1159554. activity change, % at 10 µM. P. falciparum Dd2 growth, SYBR Green, 72 h; active compounds read low; in the data active = activity change below about -80%
IDH1 R132H inh = blocks human IDH1 R132H reductase activity; AID 624101; diaphorase/resazurin fluorescence, 60 min; hit rate 0.18% among 70,000; inhibition, % at 10 µM; O75874; in the data active = inhibition above about 34%;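 note: 0% = DMSO and 100% = no enzyme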
Target sequence (O75874 whole entry R132H): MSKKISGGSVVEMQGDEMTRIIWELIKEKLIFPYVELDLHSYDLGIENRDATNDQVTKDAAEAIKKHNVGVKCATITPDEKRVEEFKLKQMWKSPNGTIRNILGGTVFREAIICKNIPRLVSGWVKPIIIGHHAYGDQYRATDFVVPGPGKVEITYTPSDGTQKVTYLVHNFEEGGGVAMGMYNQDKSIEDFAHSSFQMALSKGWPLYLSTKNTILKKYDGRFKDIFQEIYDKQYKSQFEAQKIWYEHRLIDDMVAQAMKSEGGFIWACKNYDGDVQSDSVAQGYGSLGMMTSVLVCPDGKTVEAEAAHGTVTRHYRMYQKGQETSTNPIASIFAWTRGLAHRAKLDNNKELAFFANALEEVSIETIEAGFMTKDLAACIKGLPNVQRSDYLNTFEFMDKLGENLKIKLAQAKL
KDM4C inh = inhibitors of human demethylase GASC-1 KDM4C; hit rate 0.15% among 96,000; inhibition, % at 12.5 µM; GST-KDM4C 2-372, H3K9me3 peptide, LANCE TR-FRET;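 active = mean replicate inhibition above about 25%, with at least 55% of replicates also reaching it, limit read from the data, passing the limit was not always enough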
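Material: GST-tagged GASC-1 (JMJD2C) catalytic fragment, aa 2-372 / Quantity: enzyme final amount 10 nM / Medium: HEPES buffer, pH 7.5, plus ascorbate / Doses: one test concentration per compound / Incubation: 30 min reaction, 60 min detection, RT / Measured by: LANCE TR-FRET / Read-out: inhibition from TR-FRET ratio decrease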
Starred values were filed as active, the others as inactive; nt = no result given.

SMILES | Tcruzi prolif | Pf Dd2 inh | IDH1 R132H inh | KDM4C inh
COc1ccc2c3c([nH]c2c1)[C@H](CO)N(Cc1ccccc1F)CC31CN(C(=O)C2CCC2)C1 | nt | -93* | nt | 23
COc1ccc(S(=O)(=O)Nc2ccc3c(c2)C(=O)N([C@H](C)CO)C[C@H](C)[C@H](CN(C)C(=O)Cc2ccccc2)OCCCC[C@H](C)O3)cc1 | 63 | -45 | -2 | -1
COc1ccc(CN(C)C[C@H]2Oc3c(NC(=O)C4CCCCC4)cccc3C(=O)N([C@H](C)CO)C[C@@H]2C)cc1 | 51 | -21 | 2 | 0
C[C@@H]1CCCCO[C@H](CN(C)S(=O)(=O)c2ccc(F)cc2)[C@H](C)CN([C@@H](C)CO)C(=O)c2cc(NC(=O)Nc3ccc(C(F)(F)F)cc3)ccc2O1 | 91 | -86* | 3 | 0
CO[C@@H]1CN(C)C(=O)c2ccc(NC(=O)c3nc4ccccc4s3)cc2OC[C@H](C)N(Cc2ccncc2)C[C@@H]1C | nt | -96* | 7 | -1
CCOC(=O)CCCCCC(=O)Nc1ccc2c(c1)C(=O)N([C@@H](C)CO)C[C@H](C)[C@H](CN(C)C(=O)Nc1ccc(C(F)(F)F)cc1)OCCCC[C@H](C)O2 | nt | -45 | nt | 2
COc1ccc(NC(=O)Nc2cccc3c2O[C@H](CN(C)Cc2ccc(C(=O)Nc4ccccc4N)cc2)[C@@H](C)CN([C@@H](C)CO)C3=O)cc1 | 105 | -88* | nt | 0
COc1ccccc1NC(=O)Nc1ccc2c(c1)OC[C@@H](C)N(Cc1ccccc1C(=O)O)C[C@@H](C)[C@H](OC)CN(C)C2=O | -169 | -1 | -1 | 0
CN1c2ccc(-c3cccc(F)c3)cc2[C@H]2[C@H](CCN2C(=O)C2CCCC2)[C@H]1CO | 85 | 27 | nt | -6
Cc1ccc(S(=O)(=O)N(C)C[C@H]2Oc3ccc(NC(=O)CCCN(C)C)cc3C(=O)N([C@@H](C)CO)C[C@@H]2C)cc1 | 3 | 24 | -4 | -1
COc1ccc(NC(=O)N(C)C[C@@H]2Oc3c(NC(=O)c4nc5ccccc5s4)cccc3C(=O)N([C@@H](C)CO)C[C@H]2C)cc1 | 24 | -87* | 0 | -1
Cc1ccc(S(=O)(=O)N(C)C[C@H]2OCc3ccccc3-c3c(n(C)c4ccccc34)C(=O)N([C@H](C)CO)C[C@@H]2C)cc1 | 77 | -88* | nt | -5
CCCN(C)C[C@@H]1Oc2ncc(C#Cc3ccc(OC)c(OC)c3)cc2C(=O)N([C@H](C)CO)C[C@@H]1C | 24 | -82* | 2 | -1
C[C@@H]1CCCCO[C@H](CN(C)S(=O)(=O)c2ccc(Cl)cc2)[C@@H](C)CN([C@H](C)CO)C(=O)c2cc(NC(=O)CCCCCC(=O)Nc3ccccc3N)ccc2O1 | nt | -85* | 0 | -1
O=C(Nc1nccs1)[C@@H]1[C@@H](CO)[C@@H]2Cn3c(cccc3=O)[C@H]1N2C(=O)C1CCCC1 | -7 | nt | nt | 0
CC(C)CC#Cc1ccc2c(c1)O[C@@H](CN(C)Cc1ccc3c(c1)OCO3)[C@@H](C)CN([C@@H](C)CO)S2(=O)=O | 47 | -64 | 0 | -3
COc1ccc(NC(=O)Nc2ccc3c(c2)C(=O)N([C@H](C)CO)C[C@@H](C)[C@@H](CN(C)C(=O)Nc2ccc4c(c2)OCO4)OCCCC[C@@H](C)O3)cc1 | 69 | -90* | nt | 0
COc1ccc2c3c([nH]c2c1)[C@H](CO)N(Cc1cccnc1)CC31CCN(C(=O)CN(C)C)CC1 | nt | -86* | nt | 0
C[C@@H]1CN([C@@H](C)CO)C(=O)CCCn2nncc2CO[C@@H]1CN(C)C(=O)Nc1ccc(F)cc1 | 22 | -16 | 2 | 0
O=C(N[C@@H]1CC[C@@H](CCn2cc(C3(O)CCCC3)nn2)O[C@H]1CO)C1CCCC1 | nt | 5 | 0 | -3
COc1ccc(S(=O)(=O)Nc2ccc3c(c2)C(=O)N([C@@H](C)CO)C[C@H](C)[C@H](CN(C)C(=O)NC2CCCCC2)OCCCC[C@@H](C)O3)cc1 | 30 | -88* | nt | -1
COc1ccc(CN(C)C[C@H]2OCCCC[C@@H](C)Oc3ccc(NC(=O)CCCCCC(=O)Nc4ccccc4N)cc3C(=O)N([C@H](C)CO)C[C@@H]2C)cc1 | nt | -83* | nt | 1
C[C@@H]1CN([C@H](C)CO)C(=O)c2cc(NC(=O)Cc3ccccc3)ccc2O[C@@H](C)CCCCO[C@H]1CN(C)C(=O)Nc1ccc2c(c1)OCO2 | 53 | -74 | 4 | 0
O=C(Nc1ccccc1F)N1CCCCN2[C@@H](CO)[C@@H](c3ccc(-c4cccnc4)cc3)[C@@H]2C1 | 78 | -24 | nt | 0
COc1ccc2c3c(n(C)c2c1)[C@H](CO)N(C(=O)C1CCC1)CC31CCN(C(=O)CN(C)C)CC1 | nt | -82* | nt | 0
C[C@H]1CN([C@@H](C)CO)S(=O)(=O)c2ccc(-c3cncnc3)cc2O[C@@H]1CN(C)C(=O)C1CCCCC1 | nt | -28 | nt | 35*
N#Cc1ccc(-c2ccc([C@H]3[C@@H](CO)N4C(=O)CN(C(=O)Cc5ccccc5)C[C@@H]34)cc2)cc1 | nt | -85* | nt | -2
